{"source": "ChEMBL document CHEMBL3045249", "about": "“Synthesis of glucose-fipronil conjugate and its phloem mobility” (J Agric Food Chem, 2011)", "key": {"Root [1]": {"tested_on": "Root", "assay": "Drug metabolism in adult Ricinus communis (castor bean) roots assessed as compound conversion to fipronil at 2 mM measured 48 to 72 hr post treatment", "type": "ADME", "conditions": "2000 µM; call rule not given here", "outline": "(§1)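 Adult castor bean plants. On each of two fully expanded leaves, 100 mm2 of the adaxial surface was abraded with a Celite slurry, rinsed and blotted dry. 200 μL of aqueous GTF in 0.1% Tween 80/10% acetone was applied per leaf; vehicle alone served as control. After 48 and 72 h, plants were cut into apical leaves, upper stem, lower stem and roots (three replicates). 2 g tissue was acetone-extracted with 15 min sonication. Fipronil was quantified by C18 HPLC (acetonitrile/water 50:50, 1.0 mL/min, 210 nm) against external calibration.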"}, "Lower stem [2]": {"tested_on": "Lower stem", "assay": "Drug metabolism in adult Ricinus communis (castor bean) lower stem assessed as compound conversion to fipronil at 2 mM measured 48 to 72 hr post treatment", "type": "ADME", "conditions": "2000 µM", "outline": "as §1"}, "Upper stem [3]": {"tested_on": "Upper stem", "assay": "Drug metabolism in adult Ricinus communis (castor bean) upper stem assessed as compound conversion to fipronil at 2 mM measured 48 to 72 hr post treatment", "type": "ADME", "conditions": "2000 µM", "outline": "as §1"}, "Apical leaf [4]": {"tested_on": "Apical leaf", "assay": "Drug metabolism in adult Ricinus communis (castor bean) apical leaves assessed as compound conversion to fipronil at 2 mM measured 48 to 72 hr post treatment", "type": "ADME", "conditions": "2000 µM", "outline": "as §1"}, "Root [5]": {"tested_on": "Root", "assay": "Drug metabolism in adult Ricinus communis (castor bean) roots assessed as compound conversion to fipronil at 2 mM measured 48 to 72 hr post treatment by HPLC-MS method", "type": "ADME", "conditions": "2000 µM", "outline": "as §1"}, "Lower stem [6]": {"tested_on": "Lower stem", "assay": "Drug metabolism in adult Ricinus communis (castor bean) lower stem assessed as compound conversion to fipronil at 2 mM measured 48 to 72 hr post treatment by HPLC-MS method", "type": "ADME", "conditions": "2000 µM", "outline": "as §1"}, "Upper stem [7]": {"tested_on": "Upper stem", "assay": "Drug metabolism in adult Ricinus communis (castor bean) upper stem assessed as compound conversion to fipronil at 2 mM measured 48 to 72 hr post treatment by HPLC-MS method", "type": "ADME", "conditions": "2000 µM", "outline": "as §1"}, "Apical leaf [8]": {"tested_on": "Apical leaf", "assay": "Drug metabolism in adult Ricinus communis (castor bean) apical leaves assessed as compound conversion to fipronil at 2 mM measured 48 to 72 hr post treatment by HPLC-MS method", "type": "ADME", "conditions": "2000 µM", "outline": "as §1"}, "Phloem [9]": {"tested_on": "Phloem", "assay": "Phloem mobility in Ricinus communis (castor bean) seedlings phloem sap assessed as drug level at 200 uM measured 7 hr post dose by DiBAC4 indicator based flow cytometry relative to untreated control", "type": "ADME"}, "Phloem [10]": {"tested_on": "Phloem", "assay": "Phloem mobility in Ricinus communis (castor bean) seedlings phloem sap assessed as drug level at 200 uM by HPLC-MS method", "type": "ADME", "outline": "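Six-day castor bean seedlings, endosperm removed. After 1 h the hypocotyl was severed and phloem sap collected from the upper hypocotyl. Sap was analysed by C18 HPLC (acetonitrile/water 50:50, 1.0 mL/min, 210 nm, 25 °C) with external calibration; identity was confirmed by positive-ion APCI-MS.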"}, "Phloem [11]": {"tested_on": "Phloem", "assay": "Phloem mobility in Ricinus communis (castor bean) seedlings phloem sap assessed as drug level at 200 uM measured 3.5 hr post dose by DiBAC4 indicator based flow cytometry relative to untreated control", "type": "ADME"}, "Phloem [12]": {"tested_on": "Phloem", "assay": "Phloem mobility in Ricinus communis (castor bean) seedlings phloem sap assessed as drug level at 200 uM measured 8 hr post dose by DiBAC4 indicator based flow cytometry", "type": "ADME", "outline": "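Protoplasts from cotyledons were isolated by 4 h digestion at 28 °C in cellulase/pectinase with 0.6 M mannitol and MES pH 5.8. They were suspended in buffer with 200 μM compound, or none for control, and shaken at 28 °C for 8 h. Every 2 h, samples were stained with 2 μM DiBAC4(3) for 30 min. Fluorescence of 20000 viable cells was read by flow cytometry (ex 488/em 530 nm) and expressed relative to fresh cells; n = 3, Duncan's test.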"}, "Plutella xylostella": {"tested_on": "Plutella xylostella", "assay": "Insecticidal activity against Plutella xylostella (diamondback moth) third-instar larvae measured 24 hr post dose by leaf disk dipping assay", "type": "functional", "conditions": "foliar", "outline": "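Third-instar larvae, leaf disk dip. Compounds were dissolved in acetone and suspended in water with 0.1% Tween 80. 5.5 cm leaf disks were dipped 30 s and air-dried 2 h, then 10 larvae were placed per dish. Control was 10% acetone/0.1% Tween 80. Incubation at 26 ± 2 °C, 70% RH, 16:8 h light/dark; five replicates. Mortality was scored at 24 h and LC50 derived with 95% confidence limits.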"}}, "data": [{"smiles": "N#Cc1nn(-c2c(Cl)cc(C(F)(F)F)cc2Cl)c(NCc2cn([C@@H]3O[C@H](CO)[C@@H](O)[C@H](O)[C@H]3O)nn2)c1[S+]([O-])C(F)(F)F", "note": "(stereo not given in full)", "values": [{"measurement": "Drug metabolism", "setting": "Root [1]", "value": "Active"}, {"measurement": "Drug metabolism", "setting": "Lower stem [2]", "value": "Active"}, {"measurement": "Drug metabolism", "setting": "Upper stem [3]", "value": "Active"}, {"measurement": "Drug metabolism", "setting": "Apical leaf [4]", "value": "Active"}, {"measurement": "Drug metabolism", "setting": "Root [5]", "value": "Active"}, {"measurement": "Drug metabolism", "setting": "Lower stem [6]", "value": "Active"}, {"measurement": "Drug metabolism", "setting": "Upper stem [7]", "value": "Active"}, {"measurement": "Drug metabolism", "setting": "Apical leaf [8]", "value": "Active"}, {"measurement": "fold change (FC)", "setting": "Phloem [9]", "value": 0.45}, {"measurement": "Drug mobility", "setting": "Phloem [10]", "value": "Active"}, {"measurement": "fold change (FC)", "setting": "Phloem [11]", "value": 0.25}, {"measurement": "Drug mobility", "setting": "Phloem [12]", "value": "Active"}]}, {"smiles": "N#Cc1nn(-c2c(Cl)cc(C(F)(F)F)cc2Cl)c(N)c1[S+]([O-])C(F)(F)F", "note": "(stereo not given) [FIPRONIL]", "values": [{"measurement": "LC50", "setting": "Plutella xylostella", "value": 21.4, "unit": "mg/L"}, {"measurement": "Drug mobility", "setting": "Phloem [10]", "value": "Not Active"}, {"measurement": "Drug mobility", "setting": "Phloem [12]", "value": "Not Active"}]}]}
